Tests used:
S. pneumoniae = assay: Antibacterial activity; type: cell-based, Streptococcus pneumoniae; conditions: Figure 9, trimethoprim vs compound 1 vs 5-fluorouracil
How it was run: (§1)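 Two-fold broth microdilution at ten concentrations (32, 16, 8, 4, 2, 1, 0.5, 0.25, 0.125, 0.0625 μg/mL) of test compound with bacterial suspension in medium. Medium-only and bacteria-plus-medium controls were included. Plates were incubated at 310 K for 24 h, and OD600 gave the MIC.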

Hygroscopicity test = type: physicochemical; conditions: for percentage weight gain on the first day: 298 K, relative humidity 90 ± 5%; for hygroscopicity class (Chinese Pharmacopoeia): by weight gain
[1] = system: breast cancer cells (MDA-MB-231); assay: In vitro anticancer activity, MTT assay; type: cell-based, human; conditions: MDA-MB-231 breast cancer cells, MTT, 24, 48, 72 h, dose-dependent
How it was run: (§2)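 Cells were grown in DMEM with 10% FBS, 1% penicillin and 1% streptomycin at 37 °C, 5% CO2, and used in log phase (85–95% confluent). They were seeded at 3 × 10^5 cells/mL, grown 24 h, then exposed to a range of test compound concentrations for 24, 48 or 72 h, with a positive control. MTT (5 mg/mL stock) was added for 4 h at 37 °C. Formazan was dissolved in DMSO and read at 490 nm after 10 min shaking, with blank-well correction.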

[2] = system: human colon cancer cells (SW480); assay: In vitro anticancer activity, MTT assay; type: cell-based; conditions: SW480 (human rectal cancer cells), MTT, 24, 48, 72 h, dose-dependent
How it was run: as §2

mice = conditions: cited from earlier work
P. aeruginosa = assay: Antibacterial activity; type: cell-based, Pseudomonas aeruginosa; conditions: Figure 9, trimethoprim vs compound 1 vs 5-fluorouracil
How it was run: as §1

S. dysenteriae = assay: Antibacterial activity; type: cell-based, Shigella dysenteriae; conditions: Figure 9, trimethoprim vs compound 1 vs 5-fluorouracil
How it was run: as §1

[3] = system: lung cancer cells (H1299); assay: In vitro anticancer activity, MTT assay; type: cell-based, human; conditions: MTT, 24, 48, 72 h, dose-dependent
How it was run: as §2

S. aureus = assay: Antibacterial activity; type: cell-based, Staphylococcus aureus; conditions: Figure 9, trimethoprim vs compound 1 vs 5-fluorouracil
How it was run: as §1

[4] = Intrinsic dissolution rate in pure water; type: physicochemical; conditions: 310 K, 100 rpm

SMILES | antibacterial activity, comparison in words (S. pneumoniae) | percentage weight gain on the first day (Hygroscopicity test) [%] | hygroscopicity class (Chinese Pharmacopoeia) (Hygroscopicity test) | inhibition effect on cancer cells [1] | inhibition effect on cancer cells [2] | oral LD50 (mice) [mg/kg] | antibacterial activity, comparison in words (P. aeruginosa) | antibacterial activity, comparison in words (S. dysenteriae) | inhibition effect on cancer cells [3] | antibacterial activity, comparison in words (S. aureus) | IDR (intrinsic dissolution rate) [4] [mg cm^–2 min^–1]
O=c1[nH]cc(F)c(=O)[nH]1 [5-fluorouracil] | the greatest | 0.19 | slightly hygroscopic (slightly hygroscopic ≥ 0.2%) | significant inhibition effect | significant inhibition effect | 220 | the greatest | the greatest | significant inhibition effect | the greatest | 
COc1cc(Cc2cnc(N)nc2N)cc(OC)c1OC [trimethoprim] |  | 0.20 | slightly hygroscopic (slightly hygroscopic ≥ 0.2%) |  |  | > 5300 |  |  |  | greater than that of compound 1 | 0.039

From article PMC10286293 (ACS Omega, 2023)
